M18AAP inhibitor – PfM18AAP enzyme inhibition. actives 1.2% (n = 290,000). inhibition, % at 7.35 µM. recombinant PfM18AAP, H-Glu-NHMec fluorogenic cleavage;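 active means inhibition above the campaign mean inhibition over all tested compounds plus 3 SD, cut at about 28% in these data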;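 further: 0% = plate median of test compound wells and 100% = 2 mM ZnCl2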
EBNA-1 inhibitor – blocks EBNA-1 binding to DNA | EBNA-1 DNA binding, fluorescence polarization | inhibition, % at 14.8 µM | AID 1950 | actives 0.34% (n = 300,000); in the data active means inhibition above about 28%
HCV core dimer – HCV core protein dimerization inhibition; inhibition, % at 5 µM; AID 1899; TR-FRET GST/Flag-core106 dimerization, 1536-well; actives 0.33% (n = 300,000);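 active means inhibition above the mean of all tested compounds plus 3 SD, set per screening campaign, cut at about 45% in these data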
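System: GST/Flag-tagged HCV core106 proteins. Incubation: compound-protein-antibody incubation 4 h at 22.5 °C. Technique: HTRF with 340 nm excitation, 617/671 nm emission. Medium: KF-containing HEPES buffer, pH 7.45, DTT, CHAPS, BSA. Read-out: inhibition (%) from 671 over 617 nm ratio. Also added: Eu(K)-anti-GST 90 ng/mL plus XL665-anti-Flag 1 µg/mL.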
ALR H2O2 inh – inhibitors of human sulfhydryl oxidase ALR | actives 3.8% (n = 290,000) | purified ALR, DTT oxidation, H2O2 HRP-luminol luminescence | inhibition, % (test concentration not listed);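 active means mean replicate inhibition above about 79%, with every replicate also reaching it, limit read from the data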
Target sequence (P55789 whole entry, looked up): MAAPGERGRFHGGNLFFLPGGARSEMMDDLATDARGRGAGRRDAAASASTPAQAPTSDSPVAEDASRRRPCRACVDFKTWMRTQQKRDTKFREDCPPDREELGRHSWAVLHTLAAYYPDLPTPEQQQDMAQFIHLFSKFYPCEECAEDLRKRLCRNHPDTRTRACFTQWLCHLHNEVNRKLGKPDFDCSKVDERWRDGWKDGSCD
HCV NS3 hel inh – HCV NS3 helicase inhibition | NS3 helicase DNA unwinding, Cy5 molecular beacon fluorescence | actives 0.56% (n = 290,000) | inhibition, % at 10.9 µM;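 active means inhibition above the mean of all tested compounds plus 3 SD, set per campaign, cut at about 35% in these data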;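 further: 0% = DMSO wells and 100% = thioflavine S control wells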
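System: Hepatitis C virus NS3 helicase domain fragment enzyme | Reagent: Annealed dual-labelled DNA beacon duplex, ATP-started | Compound dosing: 10.9 µM single point, 0.8% DMSO | Incubation: 1 h reaction at 25 °C, ATP-initiated | Technique: Cy5 fluorescence | Evaluation: Percent inhibition from t60/t0 fluorescence ratio | Benchmarks: Low DMSO, high thioflavine S at 110 µM | Replication: Singlicate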
ZTA counter – ZTA (EBV) inhibition in EBNA-1 counter-screen. P03206. ZTA-DNA binding, fluorescence polarization. inhibition, % at 11 µM. actives 0.15% (n = 320,000). AID 2234; in the data active means inhibition above about 33%
Target sequence (P03206 whole entry, looked up): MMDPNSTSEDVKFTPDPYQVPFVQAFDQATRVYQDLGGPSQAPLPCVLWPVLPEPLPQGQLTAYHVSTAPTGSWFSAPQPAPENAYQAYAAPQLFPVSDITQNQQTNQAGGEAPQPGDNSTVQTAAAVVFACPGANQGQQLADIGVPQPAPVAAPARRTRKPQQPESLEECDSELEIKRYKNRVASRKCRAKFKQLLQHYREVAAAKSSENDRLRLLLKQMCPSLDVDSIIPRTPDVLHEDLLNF
Starred values were filed as active, the others as inactive. Sampled rows, rich in hits. Any-hit rate of the full collection: about 5.2%.

Results for O=C(NC1CC1)c1ccc(CSCc2cccc(F)c2)o1 ?
M18AAP inhibitor: -10; EBNA-1 inhibitor: -4; HCV core dimer: -15; ALR H2O2 inh: 99*; HCV NS3 hel inh: -1; ZTA counter: -9

Results for O=c1oc2ccccc2c(Nc2ccc(O)cc2)c1[N+](=O)[O-] ?
M18AAP inhibitor: 0; EBNA-1 inhibitor: -8; HCV core dimer: 0; ALR H2O2 inh: 94*; HCV NS3 hel inh: -3; ZTA counter: -4

Results for CN(C)CCN[C@H]1CCC2C3CC=C4C[C@@H](O)CC[C@]4(C)C3CC[C@@]21C (stereo partly drawn) ?
ALR H2O2 inh: 2

Results for O=C(OCC(=O)c1ccc(Cl)s1)c1ccc(CO)cc1 ?
EBNA-1 inhibitor: -11; HCV core dimer: 4; ALR H2O2 inh: 3; ZTA counter: -1

What do the screens show for `COc1cccc(NC(=O)CSc2nc(O)c(C)c(=O)n2-c2ccc(C)cc2)c1`?
M18AAP inhibitor: -10; EBNA-1 inhibitor: 8; HCV core dimer: 9; ALR H2O2 inh: 98*; HCV NS3 hel inh: -12; ZTA counter: -8

Results for CC(=O)C1=C(O)C(=O)N(c2ccc(Br)cc2)C1c1ccccc1[N+](=O)[O-] (stereo not drawn) ?
M18AAP inhibitor: 20; EBNA-1 inhibitor: 6; HCV core dimer: 4; ALR H2O2 inh: 21; HCV NS3 hel inh: 3; ZTA counter: -1

What do the screens show for `COc1ccc(Nc2c3ccccc3nc3ccccc23)cc1`?
M18AAP inhibitor: 3; EBNA-1 inhibitor: -9; HCV core dimer: 1; ALR H2O2 inh: 100*; HCV NS3 hel inh: -3; ZTA counter: -16

What do the screens show for `O=C(Oc1cccc(C(=S)N2CCOCC2)c1)c1ccccc1`?
M18AAP inhibitor: 28*; EBNA-1 inhibitor: -3; HCV core dimer: 2; HCV NS3 hel inh: -4; ZTA counter: 9

What do the screens show for `CCOc1ccc(NC(=O)CSc2nc(=O)n(CCCN3CCOCC3)c3c2CCC3)cc1`?
EBNA-1 inhibitor: -5; HCV core dimer: -2; ALR H2O2 inh: 97*; ZTA counter: -3

Results for CCc1c(O)nc(SCC(=O)Nc2ccccc2)n(-c2ccccc2)c1=O ?
M18AAP inhibitor: 6; EBNA-1 inhibitor: 9; HCV core dimer: 4; ALR H2O2 inh: 99*; HCV NS3 hel inh: 1; ZTA counter: -4

Results for C[C@H](NC(=O)c1ccccc1)C(=O)OCC(=O)Nc1sccc1C(N)=O ?
ALR H2O2 inh: 21

How did O=C(CSCc1ccc(Cl)cc1)Nc1nccs1 do in these assays?
M18AAP inhibitor: -1; EBNA-1 inhibitor: -1; HCV core dimer: 3; ALR H2O2 inh: -2; HCV NS3 hel inh: 0; ZTA counter: 9

What do the screens show for `CN(C)c1ccc(/C=C/c2cccc[n+]2[O-])cc1`?
M18AAP inhibitor: 13; EBNA-1 inhibitor: -4; HCV core dimer: -10; ALR H2O2 inh: inconclusive; HCV NS3 hel inh: 2; ZTA counter: -9

What do the screens show for `N#Cc1c(-c2ccccc2)nc(SCC(=O)N(c2ccccc2)c2ccccc2)[nH]c1=O`?
M18AAP inhibitor: -9; EBNA-1 inhibitor: 11; HCV core dimer: 19; ALR H2O2 inh: 98*; HCV NS3 hel inh: 16; ZTA counter: 10

How did CCCn1cc(SCC(=O)Nc2cc(C)on2)c2ccccc21 do in these assays?
M18AAP inhibitor: 0; EBNA-1 inhibitor: -1; HCV core dimer: -6; ALR H2O2 inh: 8; HCV NS3 hel inh: 0; ZTA counter: -1

How did COc1ccc(C(=O)N2CCN(CCc3ccccc3)CC2)cc1[N+](=O)[O-] do in these assays?
M18AAP inhibitor: -7; EBNA-1 inhibitor: -9; HCV core dimer: -9; ALR H2O2 inh: 3; HCV NS3 hel inh: 13; ZTA counter: 1

Results for CCN1CCN(c2nc(C)nc3c2sc(=S)n3C)CC1 ?
M18AAP inhibitor: 34*; HCV NS3 hel inh: 7

Results for CCOC(=O)N/N=C/c1ccc(OC)c(O)c1 ?
M18AAP inhibitor: -3; EBNA-1 inhibitor: 3; HCV core dimer: -8; ALR H2O2 inh: 94*; HCV NS3 hel inh: 7; ZTA counter: -1

Results for Cc1cc(NC(=O)CSc2nc(CCC3CCCC3)nc3ccccc23)no1 ?
M18AAP inhibitor: 3; EBNA-1 inhibitor: 5; HCV core dimer: 11; ALR H2O2 inh: 97*; HCV NS3 hel inh: -7; ZTA counter: 7

What do the screens show for `O=C(COC(=O)[C@@H]1CCCN1C(=O)c1cccs1)Nc1cccc([N+](=O)[O-])c1`?
ALR H2O2 inh: 3

How did Cc1ccc(NC(=S)NNC(=O)c2c(Cl)c(C)nn2C)cc1 do in these assays?
M18AAP inhibitor: 4; EBNA-1 inhibitor: 9; HCV core dimer: 4; ALR H2O2 inh: 87*; HCV NS3 hel inh: 9; ZTA counter: 6

How did O=C(O)c1ccc(-c2nc(-c3cccc(C(F)(F)F)c3)cs2)cc1 do in these assays?
M18AAP inhibitor: -2; HCV NS3 hel inh: 11

How did O=C(CC1SC(=O)NC1=O)Oc1ccc(/C=N/NC(=O)c2ccccc2O)cc1 (stereo not drawn) do in these assays?
M18AAP inhibitor: 4; EBNA-1 inhibitor: 5; HCV core dimer: -2; ALR H2O2 inh: 99*; HCV NS3 hel inh: 0; ZTA counter: 6

What do the screens show for `CCOc1cccc(CN2CCCC(C(=O)Nc3ccc(-c4ccn[nH]4)cc3)C2)c1O` (stereo not drawn)?
M18AAP inhibitor: 5; EBNA-1 inhibitor: 1; HCV core dimer: 5; ALR H2O2 inh: 80*; HCV NS3 hel inh: -25; ZTA counter: -4

What do the screens show for `COc1cc(C#N)ccc1OCC(=O)N1CCc2ccccc2C1`?
M18AAP inhibitor: 4; EBNA-1 inhibitor: 3; HCV core dimer: 9; ALR H2O2 inh: -6; HCV NS3 hel inh: -3; ZTA counter: 0

What do the screens show for `Cc1nn(CC(=O)Nc2ccc(C(=O)N3CCCC3)cc2)c(=O)c2ccccc12`?
M18AAP inhibitor: -2; EBNA-1 inhibitor: -3; HCV core dimer: -4; HCV NS3 hel inh: 4; ZTA counter: -17

How did CCCn1c(NCc2cccc(OC)c2OC)nc2ccccc21 do in these assays?
M18AAP inhibitor: 0; EBNA-1 inhibitor: -10; HCV core dimer: -7; ALR H2O2 inh: 98*; HCV NS3 hel inh: -14; ZTA counter: 4

How did Cc1cc(C)c(S(=O)(=O)Nc2ccc(O)cc2)c(C)c1 do in these assays?
M18AAP inhibitor: -13; EBNA-1 inhibitor: 4; HCV core dimer: -1; ALR H2O2 inh: 99*; HCV NS3 hel inh: -1; ZTA counter: -11

Results for Cc1ccc(CC(=O)Nc2ccc(S(=O)(=O)Nc3ncccn3)cc2)cc1 ?
M18AAP inhibitor: 2; EBNA-1 inhibitor: 4; HCV core dimer: 9; ALR H2O2 inh: -16; HCV NS3 hel inh: 10; ZTA counter: 11

Bioassay records deposited in PubChem by several laboratories.
